Data from ChEMBL document CHEMBL2346635, “6-Oxo and 6-thio purine analogs as antimycobacterial agents” (Bioorg Med Chem, 2013).
In brackets after ≈: the same amount, converted by molar mass. Activity calls are given as the source filed them. The calls are words filed in the database; no cut-off is given here.

What was measured:
Assay type in all cases: functional
[1] = test system: Mycobacterium tuberculosis; assay: Antimycobacterial activity against Mycobacterium tuberculosis H37Ra ATCC 25177 assessed as growth inhibition by Alamar blue microdilution broth assay
How it was run: (§1)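 Alamar blue colorimetric microdilution in Middlebrook 7H9 broth with 0.2% glycerol and ADC enrichment. Primary screen at 1.28 and 12.8 µg/mL. Actives (≤12.8 µg/mL) retested in two-fold dilutions. MIC99 is the lowest concentration giving complete growth inhibition.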

[2] = test system: Mycobacterium tuberculosis; assay: Antimycobacterial activity against Mycobacterium tuberculosis H37Rv ATCC 27294 assessed as growth inhibition by radiometric BACTEC assay
[3] = test system: Mycobacterium tuberculosis; assay: Antimycobacterial activity against Mycobacterium tuberculosis H37Rv ATCC 27294 assessed as growth inhibition at 6.25 ug/ml by radiometric BACTEC assay
How it was run: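 Primary screen at a single 6.25 µg/mL in radiometric BACTEC 12B medium. Value is percent growth inhibition.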

Mycobacterium avium = assay: Antimycobacterial activity against Mycobacterium avium Nj211 assessed as growth inhibition by Alamar blue microdilution broth assay; how it was run: as §1

Compound	MIC99 [1]	MIC90 [2]	inhibition at 6.25 µg/mL [3]	MIC99 (Mycobacterium avium)	inhibition [3]
CCCCCCCCCCSc1ncnc2c1ncn2Cc1ccccc1	> 12.8 µg/mL	> 6.25 µg/mL	86%	> 12.8 µg/mL	
Nc1nc(OCc2ccc(Cl)c(Cl)c2)c2nc[nH]c2n1	> 12.8 µg/mL	> 6.25 µg/mL	24%	> 12.8 µg/mL	
Clc1nc(OCc2ccc(Cl)c(Cl)c2)c2nc[nH]c2n1	> 12.8 µg/mL	> 6.25 µg/mL	35%	> 12.8 µg/mL	
CCCCCCCCCCOc1nc(N)nc2c1ncn2CC(=O)N[C@@H](C)C(=O)OC					inactive
CCCCCCCCCCSc1ncnc2c1ncn2CCOC(C)=O	> 12.8 µg/mL	6.25 µg/mL (≈ 16.5 µM)	96%	> 12.8 µg/mL	
CC(C)Oc1nc(Cl)nc2[nH]cnc12	> 12.8 µg/mL	> 6.25 µg/mL	23%	> 12.8 µg/mL	
CCCCCCCCCCSc1nc(N)nc2c1ncn2CC(=O)N[C@H](C)C(=O)OC	> 12.8 µg/mL	> 6.25 µg/mL	7%	> 12.8 µg/mL	
CCCCCCCCCCOc1nc(N)nc2c1ncn2CC(=O)O					inactive
Nc1nc(Cl)c2ncn(CC(=O)O)c2n1					inactive
CCCCCCCCCCSc1nc(N)nc2c1ncn2CC(=O)O					inactive
CCCCCCCCCCSc1ncnc2c1ncn2NC(C)=O	> 12.8 µg/mL	> 6.25 µg/mL	92%	> 12.8 µg/mL	
CCCCCCCCCCSc1ncnc2c1ncn2CC	> 12.8 µg/mL	> 6.25 µg/mL	89%	> 12.8 µg/mL	
COc1nc(Cl)nc2[nH]cnc12	> 12.8 µg/mL	> 6.25 µg/mL	24%	> 12.8 µg/mL	
Clc1ccc(COc2ncnc3[nH]cnc23)cc1Cl	> 12.8 µg/mL	> 6.25 µg/mL	21%	> 12.8 µg/mL	
CCCCCCCCCCSc1nc(N)nc2c1ncn2CC(=O)N[C@H](Cc1ccccc1)C(=O)OC					inactive
Cc1cccc(Oc2nc(N)nc3[nH]cnc23)c1					inactive
CCCCCCCCCCSc1ncnc2c1ncn2C1CCCCC1O (stereo unspecified)	> 12.8 µg/mL	> 6.25 µg/mL	90%	> 12.8 µg/mL	
CCCCCCCCCCOc1nc(N)nc2c1ncn2CC(=O)OCC	> 12.8 µg/mL	> 6.25 µg/mL	14%	> 12.8 µg/mL	
CCCCCCCCCCSc1nc(N)nc2c1ncn2CC(=O)N[C@@H](CO)C(=O)OCC					inactive
Clc1nc(OCC2CCCCC2)c2[nH]cnc2n1					inactive
CCCCCCCCCCSc1nc(N)nc2c1ncn2CC(O)CO (stereo unspecified)	> 12.8 µg/mL	> 6.25 µg/mL	49%	> 12.8 µg/mL	
CCCCCCCCCCSc1nc(N)nc2c1ncn2Cc1ccccc1	> 12.8 µg/mL	> 6.25 µg/mL	82%	> 12.8 µg/mL	
CCCCCCCCCCSc1nc(NC(C)=O)nc2[nH]cnc12	> 12.8 µg/mL	> 6.25 µg/mL	35%	> 12.8 µg/mL	
Cc1ccc(Oc2nc(Cl)nc3[nH]cnc23)cc1					inactive
CCCCCCCCCCSc1nc(CC)nc2[nH]cnc12	> 12.8 µg/mL	> 6.25 µg/mL	84%	> 12.8 µg/mL	
c1nc(OCC2CCCCC2)c2nc[nH]c2n1	> 12.8 µg/mL	> 6.25 µg/mL	6%	> 12.8 µg/mL	
CC(C)Oc1ncnc2[nH]cnc12 [6-[(ISOPROPYL)OXY]PURINE]	> 12.8 µg/mL	> 6.25 µg/mL	23%	> 12.8 µg/mL	

Compound	MIC99 [1]	MIC90 [2]	inhibition at 6.25 µg/mL [3]	MIC99 (Mycobacterium avium)	inhibition [3]
Nc1nc(Oc2ccc(Cl)cc2)c2nc[nH]c2n1	> 12.8 µg/mL	> 6.25 µg/mL	20%	> 12.8 µg/mL	
CCCCCCCCCCCCOc1nc(Cl)nc2[nH]cnc12	> 12.8 µg/mL	> 6.25 µg/mL	59%	> 12.8 µg/mL	
CCCCCCCCCCSc1ncnc2c1ncn2C1CCCCC1	> 12.8 µg/mL	> 6.25 µg/mL	85%	> 12.8 µg/mL	
CC(C)Oc1[nH]c(N)nc2ncnc1-2	> 12.8 µg/mL	> 6.25 µg/mL	23%	> 12.8 µg/mL	
CCCCCCCCCCSc1ncnc2c1ncn2CC#N	> 12.8 µg/mL	1.56 µg/mL (≈ 4.71 µM)	97%	> 12.8 µg/mL	
Nc1nc(OCc2ccccc2)c2nc[nH]c2n1					inactive
Nc1nc(OCC2CCCCC2)c2nc[nH]c2n1	> 12.8 µg/mL	> 6.25 µg/mL	93%	> 12.8 µg/mL	
CCCCCCCCCCCCOc1ncnc2[nH]cnc12 [6-(DODECYLOXY)PURINE]	> 12.8 µg/mL	> 6.25 µg/mL	56%	> 12.8 µg/mL	
CCCCCCCCCCOc1nc(Cl)nc2[nH]cnc12	> 12.8 µg/mL	> 6.25 µg/mL	55%	> 12.8 µg/mL	
Cc1cccc(Oc2nc(Cl)nc3[nH]cnc23)c1					inactive
CCCCCCCCCCSc1nc(N)nc2c1ncn2CC(=O)N[C@@H](C)C(=O)OC					inactive
CCCCCCCCCCSc1nc(N)nc2c1ncn2CC(=O)N[C@@H](Cc1ccccc1)C(=O)OC					inactive
CCCCCCCCCCSc1ncnc2c1ncn2CCCC	> 12.8 µg/mL	6.25 µg/mL (≈ 17.9 µM)	98%	> 12.8 µg/mL	
CCCCCCCCCCSc1nc(N)nc2c1ncn2CC(=O)N[C@H](CO)C(=O)OC					inactive
CCCCCCCCCCSc1nc(N)nc2c1ncn2CC(=O)N[C@@H](Cc1ccccc1)C(=O)OCC	> 12.8 µg/mL	> 6.25 µg/mL	16%	> 12.8 µg/mL	
CCCCCCCCCCOc1nc(N)nc2c1ncn2CC(=O)N[C@@H](Cc1ccccc1)C(=O)OCC					inactive
CCCCCCCCCCSc1ncnc2c1ncn2C1CCCCCC1	> 12.8 µg/mL	> 6.25 µg/mL	81%	> 12.8 µg/mL	
Cc1ccc(Oc2nc(N)nc3[nH]cnc23)cc1					inactive
Clc1ccc(Oc2nc(Cl)nc3[nH]cnc23)cc1	> 12.8 µg/mL	> 6.25 µg/mL	8%	> 12.8 µg/mL	
CCCCCCCCCCSc1nc(SCCCCCCCCCC)c2ncn(COCCO)c2n1					inactive
Nc1nc(Oc2ccccc2)c2[nH]cnc2n1					inactive
C=CCn1cnc2c(SCCCCCCCCCC)ncnc21	> 12.8 µg/mL	6.25 µg/mL (≈ 18.8 µM)	93%	> 12.8 µg/mL	
CCCCCCCCCCSc1ncnc2c1ncn2C1CCCC1O (stereo unspecified)	> 12.8 µg/mL	6.25 µg/mL (≈ 16.6 µM)	96%	> 12.8 µg/mL	
CCCCCCCCCCOc1nc(N)nc2c1ncn2CC(=O)N[C@@H](Cc1ccccc1)C(=O)OC					inactive
CCCCCCCCCCSc1nc(N)nc2c1ncn2CC(=O)N[C@@H](CO)C(=O)OC	> 12.8 µg/mL	> 6.25 µg/mL	5%	> 12.8 µg/mL	
CCCCCCCCCCOc1nc(N)nc2[nH]cnc12	> 12.8 µg/mL	3.13 µg/mL (≈ 10.7 µM)	91%	> 12.8 µg/mL	
Clc1ccc(Oc2ncnc3[nH]cnc23)cc1					inactive
